This note sets out measurements from ChEMBL document CHEMBL2146408, “Primary amino acid derivatives: compounds with anticonvulsant and neuropathic pain protection activities” (J Med Chem, 2011).

The test system of assay [1] is Mus musculus. Nature of the assay: Antinociceptive activity in NMRI mouse assessed as inhibition of formalin-induced neuropathic pain at 79 mg/kg, ip after 30 mins. It counts as functional. Also on record: scale not given: the % may be the effect or the level left. The settings on record: route intraperitoneal. In a few lines: (§1)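 NMRI mice dosed ip at UCB Pharma, then tested in the formalin model of neuropathic pain. ED50 in mg/kg read 30 min after administration. Single-dose runs report the percentage protected.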

The subject of assay [2] is Mus musculus. As to the kind of experiment: Anticonvulsant activity in ip dosed NMRI mouse assessed as protection against maximal electroshock-induced seizure after 30 mins. As to conditions: 0.5 h. The class given is functional. In a few lines:
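Adult male NMRI mice dosed ip (UCB Pharma). MES test run per the Klitgaard procedure. […] Single-dose runs report the percentage of animals protected.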
(In general: In the maximal electroshock model the usual endpoint is tonic extension of the hind limbs.)

Assay [3] deals with Mus musculus. As to the kind of experiment: Anticonvulsant activity in ip dosed NMRI mouse assessed as protection against 6 Hz psychomotor seizure after 30 mins. As to conditions: 0.5 h, read-out: MED. The class given is functional. The method in brief:
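Adult male NMRI mice dosed ip (UCB Pharma). 6 Hz psychomotor seizure model at 44 mA, per Kaminski and co-workers.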

In assay [4] the test system is Mus musculus. Nature of the assay: Antinociceptive activity in NMRI mouse assessed as inhibition of formalin-induced neuropathic pain at 25 mg/kg, ip after 30 mins. The class given is functional, organism-based. Also on record: dose 25 mg/kg. In a few lines:
as §1

Assay [5] concerns Mus musculus. As to the kind of experiment: Antinociceptive activity in NMRI mouse assessed as inhibition of formalin-induced neuropathic pain at 68 mg/kg, ip after 30 mins. As to conditions: route intraperitoneal. Also noted: scale not given: the % may be the effect or the level left. It counts as functional. The method in brief:
as §1

Calls of active or inactive are those of the source. The rule behind the calls is not given here.

Regarding `N[C@@H](C(=O)NCc1ccccc1)C1CCCCC1`, in the assay with Mus musculus [1], the Activity was 95%. Also, in the assay with Mus musculus [2], the ED50 was 28 mg/kg. The minimal effective dose in the assay with Mus musculus [3] stood at 140 mg/kg. Moreover, the result in the assay with Mus musculus [4] was inactive.
For `CCCC(N)C(=O)NCc1ccccc1` (racemic), the ED50 in the assay on Mus musculus [2] came out at 39 mg/kg. Besides, the Activity in the assay on Mus musculus [5] is on record as 17%. Moreover, the minimal effective dose in the assay with Mus musculus [3] was found to be 120 mg/kg.

Usually ED50 stands for the dose at which the effect has come halfway, by size or by number of responders.
